The values below come from publication PMC10558795 (Redox Biology, 2023).

Structures can show the parent of a compound that is named as a salt. Where two headings read alike, the source gives them in different places.

The subject of one data set is NQO1-YFP H1299 cells. In words: Cell viability. It is filed as cell-based, human. In short, it runs like this: (§1)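 NQO1-YFP H1299 reporter cells (YFP in NQO1 intron 1, constitutive mCherry) were seeded 1000/well in 384-well plates and cultured overnight. Primary screen: 1 μM compound in 0.1% DMSO, one well each, with CDDO 200 nM and 0.1% DMSO controls. Retests used 10-point serial dilutions from 10 µM in triplicate, with brusatol control. Imaged at 0, 24, 48, 64 h (YFP = NRF2 activity, mCherry = viability); IC₅₀ by curve fit.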

Another data set has as its system KYSE180 cells. Description: High-content cytotoxicity screen. It is filed as cell-based, human. In short, it runs like this: (§2)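 Cells were seeded at 1200/well in 384-well plates and cultured overnight. Test compound was added at […] serial dilution from 10 µM, in triplicate, for 3 days. Controls were 0.1% DMSO (negative), 30 µM benzethonium chloride and 0.1% Triton X-100 added just before staining (positive). Cells were stained with 0.5 µg/ml Hoechst and 100 nM YOYO1, four 4× images per well. Normalized total-cell and dead-cell percentages were fitted for IC₅₀.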

For another data set, the system named is KYSE70 cells. In words: High-content cytotoxicity screen. It is filed as cell-based, human. The method in brief:
as §2

Data set [1] concerns NRF2 activity (NQO1-YFP signal, CDDO-activated). In words: High-throughput screen and dose response: NRF2 activity. It is filed as cell-based, human. The method in brief: as §1
The subject of data set [2] is NRF2 and NQO1 expression in NRF2^Mut-KYSE180 cells. Description: Western blotting of NRF2 and NQO1 expression in KYSE180 cells. In kind it is cell-based, human. In short, it runs like this:
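NRF2-mutant KYSE180 cells (37 °C, 5% CO₂) treated with test compound; nuclear and cytosolic fractions prepared with a nuclear extraction kit. Proteins separated by SDS-PAGE onto nitrocellulose, primary antibody overnight at 4 °C, chemiluminescence on film. Bands quantified by densitometry, mean ± SD, Student's t-test.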

In a further data set the test system is global translation. In words: Protein synthesis assay. In kind it is cell-based, human. The note with it: KYSE70; PYR 10 μM, MIT 20 nM; CHX positive control. In short, it runs like this: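 KYSE70 cells (37 °C, 5% CO₂) seeded at 2000 cells/well in 96-well plates; exposed to test compound or cycloheximide (positive control) in triplicate. Global translation measured with a commercial protein synthesis assay kit per manufacturer's protocol; cells imaged on a high-content imager.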

In data set [3] the test system is ABCG2 and TOP2A expression. Description: ABCG2 and TOP2A expression in KYSE70 cells. In kind it is cell-based, human.
Data set [4] has as its system NRF2 and NQO1 expression in NRF2^Mut-KYSE70 cells. Description: Western blotting of NRF2 and NQO1 expression in KYSE70 cells. It is filed as cell-based, human. In short, it runs like this:
(§3)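 Nuclear and cytosolic fractions prepared with an extraction kit, or whole-cell lysates in RIPA buffer. Proteins separated by SDS-PAGE, transferred to nitrocellulose, blocked and probed with primary antibody overnight at 4 °C. Chemiluminescence detected on film and quantified by densitometry; band data as mean ± SD, Student's t-test.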
In general terms: A western blot detects proteins with antibodies after separation by electrophoresis.

Another data set addresses NRF2 (NRF2^WT-KYSE450) (Homo sapiens, UniProt Q16236). In words: CHX chase analysis of NRF2 half-life in KYSE450 cells. Conditions: PYR 10 μM, MIT 20 nM. It is filed as cell-based. In short, it runs like this: (§4)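 Cells were grown in RPMI1640 GlutaMAX with 10% FBS and 1% penicillin/streptomycin at 37 °C, 5% CO₂. They were pre-incubated 4 h with test compound, then given 200 μg/ml cycloheximide to block protein synthesis. Cells were harvested at set time points after cycloheximide. Total lysates were run on SDS-PAGE and blotted for NRF2 and GAPDH, and band densities were used to calculate NRF2 half-life.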

For a further data set, the target named is NRF2 (NRF2^Mut-KYSE180) (Homo sapiens, UniProt Q16236, D77V). In words: CHX chase analysis of NRF2 half-life in KYSE180 cells. In kind it is cell-based. The note with it: PYR 10 μM, MIT 20 nM. The method in brief:
as §4

For data set [5], the system named is NFE2L2 mRNA and NRF2 target genes. Description: qPCR of NFE2L2 mRNA and NRF2 target genes. In kind it is cell-based, human. The method in brief:
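Gene expression quantified by real-time PCR using gene-specific primers and TaqMan probes on a 96-well real-time PCR system.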
A general note: In qPCR the cycle at which signal appears reflects the starting amount.

A further data set deals with NRF2-ARE binding (Homo sapiens, UniProt Q16236, W24C). In words: ELISA-based TransAM NRF2-ARE binding assay with KYSE70 nuclear extracts. In short, it runs like this: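 TransAM ELISA: nuclear extract from untreated KYSE70 cells (20 μg/well) added to wells containing ARE oligonucleotide. Test compound, competitor or mutated competitor added, then 1 h incubation with mild agitation and washing. Anti-NRF2 antibody 1 h, then HRP-conjugated secondary antibody and substrate; A450nm read.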

In data set [6] the test system is human NRF2 target genes in KYSE70 cells. In words: RNAseq of KYSE70 cells. In kind it is cell-based. The note with it: PYR 10 μM for 72 h, MIT 20 nM for 72 h. The method in brief:
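Total RNA from treated and control cells made into Illumina libraries and sequenced (150 bp). Reads aligned to hg38 with RefSeq annotation and counted per gene; DEGs called by fold-change cut-off and corrected p-values. Gene set enrichment analysis performed; overall NRF2 target-gene mRNA level calculated on natural log scale.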

For data set [7] the following is noted: 90 mg/m^2, intravenous injection, cited from earlier work.
For data set [8], the system named is NRF2 expression in NRF2^WT-KYSE450 cells. In words: NRF2 expression in KYSE450 cells. It is filed as cell-based, human. In short, it runs like this: as §3
Setting [9] is: read-out: Cell viability (IC50), H1299-NQO1-YFP cells.
[10] abbreviates: read-out: Cell death (IC50), KYSE180, 3 days.
Where [11] appears, read: read-out: Cell proliferation (IC50), KYSE180, 3 days.
Where [12] appears, read: read-out: Cell death (IC50), KYSE70, 3 days.
The mark [13] stands for this setting: read-out: Cell proliferation (IC50), KYSE70, 3 days.
The mark [14] stands for this setting: read-out: NRF2 inhibition (IC50), H1299-NQO1-YFP cells, CDDO-activated YFP signal.
Setting [15] is: Homo sapiens, NCI-H1299, read-out: Cell viability (IC50, μM).
Setting [16] is: Homo sapiens, KYSE-180, 72 h, read-out: Cell proliferation (IC50, μM).
The mark [17] stands for this setting: Homo sapiens, KYSE-70, 72 h, read-out: Cell proliferation (IC50, μM).
Setting [18] is: Homo sapiens, NCI-H1299, read-out: NRF2 inhibition (IC50, μM).
Where [19] appears, read: Homo sapiens, KYSE-70, 72 h, read-out: Cell death (IC50, μM).

NRF2 (NRF2^WT-KYSE450), sequence (Q16236 whole entry): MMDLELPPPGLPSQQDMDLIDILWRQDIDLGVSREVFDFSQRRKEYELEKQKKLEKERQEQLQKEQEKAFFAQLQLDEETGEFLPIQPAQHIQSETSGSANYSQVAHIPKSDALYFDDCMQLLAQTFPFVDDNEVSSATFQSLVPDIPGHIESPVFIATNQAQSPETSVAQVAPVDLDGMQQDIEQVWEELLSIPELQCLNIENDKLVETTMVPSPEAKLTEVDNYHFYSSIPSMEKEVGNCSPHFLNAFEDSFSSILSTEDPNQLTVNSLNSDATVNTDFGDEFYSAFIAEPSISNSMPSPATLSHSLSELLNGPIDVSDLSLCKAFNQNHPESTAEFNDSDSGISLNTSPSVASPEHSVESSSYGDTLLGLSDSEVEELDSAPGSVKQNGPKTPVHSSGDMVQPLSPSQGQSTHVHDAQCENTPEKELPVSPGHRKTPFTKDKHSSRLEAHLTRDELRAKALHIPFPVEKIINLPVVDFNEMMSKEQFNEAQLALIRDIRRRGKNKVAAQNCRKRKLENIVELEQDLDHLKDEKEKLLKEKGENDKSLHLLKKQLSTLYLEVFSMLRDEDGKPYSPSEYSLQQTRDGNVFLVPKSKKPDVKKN
NRF2 (NRF2^Mut-KYSE180), sequence (Q16236 whole entry D77V): as the sequence (Q16236 whole entry) above, with D77V counted along it
NRF2-ARE binding, sequence (Q16236 whole entry W24C): as the sequence (Q16236 whole entry) above, with W24C counted along it

On to `CN1CC[C@@]2(C)c3cc(O)ccc3N(C)[C@@H]12` [Eseroline fumarate], for which the IC50 in the data set on NQO1-YFP H1299 cells (setting [9]) was greater than 10 µM; in the data set with KYSE180 cells (setting [10]), greater than 10 µM; in the data set on KYSE180 cells (setting [11]), greater than 10 µM; in the data set on KYSE70 cells (setting [12]), greater than 10 µM; with KYSE70 cells (setting [13]) it was 10 µM; in data set [1] (setting [14]), 0.26 µM.
As for `CCOc1ccc2c(c1)C(C)=CC(C)(C)N2` [Ethoxyquin], the IC50 is greater than 10 µM in the data set with NQO1-YFP H1299 cells (setting [15]), greater than 10 µM in the data set with KYSE180 cells (setting [16]), greater than 10 µM in the data set on KYSE70 cells (setting [17]) and 0.29 µM in [1] (setting [18]).
`CCC(NC(C)C)C(O)c1ccc(O)c(O)c1` (stereo not shown) [Isoetharine mesylate]: the IC50 is greater than 10 µM in the data set with NQO1-YFP H1299 cells (setting [15]), greater than 10 µM in the data set on KYSE180 cells (setting [16]), greater than 10 µM in the data set on KYSE70 cells (setting [17]) and 0.49 µM in [1] (setting [18]).
On to `CC(C)NC[C@H](O)c1ccc(O)c(O)c1` [Isoproterenol bitratrate], for which the IC50 in the data set with NQO1-YFP H1299 cells (setting [9]) was greater than 10 µM; with KYSE180 cells (setting [10]) it was greater than 10 µM; in the data set on KYSE180 cells (setting [11]), greater than 10 µM; with KYSE70 cells (setting [12]) it was greater than 10 µM; in the data set with KYSE70 cells (setting [13]) it was 4.9 µM; in data set [1] (setting [14]), 0.43 µM.
For the compound `CC(C)NCC(O)c1ccc(O)c(O)c1` (stereo not shown) [Isoproterenol hydrochloride], the IC50 is greater than 10 µM in the data set on NQO1-YFP H1299 cells (setting [15]); greater than 10 µM in the data set on KYSE180 cells (setting [16]); greater than 10 µM in the data set on KYSE70 cells (setting [19]); 5.2 µM in the data set on KYSE70 cells (setting [17]); 0.84 µM in data set [1] (setting [18]).
Turning to `O=C1c2c(O)ccc(O)c2C(=O)c2c(NCCNCCO)ccc(NCCNCCO)c21` [MIT, mitoxantrone dihydrochloride], the IC50 in the data set with NQO1-YFP H1299 cells (setting [15]) was greater than 10 µM; with KYSE180 cells (Homo sapiens, KYSE-180, 72 h, read-out: Cell death (IC50, μM)), 0.00522 µM; in the data set on KYSE180 cells (setting [16]), 0.00457 µM; in the data set with KYSE70 cells (setting [19]), 0.00324 µM; with KYSE70 cells (setting [17]), 0.00584 µM; in [1] (setting [18]) it was 0.035 µM. Moreover, the “Expression of nuclear NRF2 and cytoplasmic NQO1” value in [2] is “inhibited the expression of nuclear NRF2 and cytoplasmic NQO1 in a dose- and time-dependent manner”; in [4] (KYSE70 cells), “inhibited the expression of nuclear NRF2 and cytoplasmic NQO1 in a dose- and time-dependent manner”. For the same compound, in the data set on global translation, the Global translation result was “Neither PYR (10 μM) nor MIT (20 nM) inhibited global translation”. For the same compound, in [3], the “ABCG2 and TOP2A expression” value is “increased”. For the same compound, the “Effect on NRF2 half-life” value at NRF2 (NRF2^WT-KYSE450) was “not changed”; on NRF2 (NRF2^Mut-KYSE180), “shortened NRF2 half-life”. Also, in [5], the “NFE2L2 mRNA and NRF2 target genes (AKR1B10, AKR1C2, AKR1C3, PGD, SLC7A11, TKT) by qPCR” value is recorded as “downregulation”. Moreover, the NRF2-ARE binding activity entry on NRF2-ARE binding is given as “did not observe any changes”. In addition, in data set [6], the “Overall mRNA expression level of human NRF2 target genes” value is “significantly reduced”. The “Cmax in the plasma” value in data set [7] is 6430 ± 2430 ng/mL. In addition, in [7] (read-out: Cmax in the plasma), the Cmax – broadly, the peak of the concentration-time curve – is 12.4 ± 4.7 µM.
As for `CN(Cc1cnc2nc(N)nc(N)c2n1)c1ccc(C(=O)N[C@@H](CCC(=O)O)C(=O)O)cc1` [MTX, methotrexate], the NRF2 expression result in [8] and in data set [4] (NRF2^Mut-KYSE70 cells) was “significantly inhibited NRF2 expression” throughout.
Consider `Nc1nc(N)c2nc(-c3ccccc3)c(N)nc2n1` [Triamterene], for which the IC50 in the data set on NQO1-YFP H1299 cells (setting [15]) is 3.7 µM; with KYSE180 cells (setting [16]), greater than 10 µM; in the data set on KYSE70 cells (setting [19]), greater than 10 µM; in the data set on KYSE70 cells (setting [17]) it was 7.7 µM; in data set [1] (setting [18]) it was 0.72 µM.
